Results pooled from the literature.
Each line is one published result; the experiments were not run side by side.
Observed: enzyme activity
Mode: inhibitor
Rock2: Rho-associated protein kinase 2 (Rock2, Rattus norvegicus, UniProt Q62868)
NUAK1: NUAK family SNF1-like kinase 1 (NUAK1, Homo sapiens, UniProt O60285)
DYRK1B: Dual specificity tyrosine-phosphorylation-regulated kinase 1B (DYRK1B, Homo sapiens, UniProt Q9Y463)

Compound | target | assay | conditions | remaining activity [%]
Cc1cnc(NC2CCOCC2)nc1-n1cnc(C(=O)NC(CN)c2cc(F)cc(Cl)c2)c1 (stereo not drawn) | Rock2 | radiometric | 1 µM | 25
Cc1nn(CC(F)(F)F)cc1Nc1ncc(C2CC2)c(NCc2ccc(S(N)(=O)=O)cc2)n1 | NUAK1 | radiometric | 1 µM | 97
COc1cccc(Nc2nc3cc(C(=O)O)ccc3c3cnccc23)c1 | DYRK1B | radiometric | 1 µM | 35
O=C(NCCCNc1nc(Nc2cccc(NC(=O)N3CCCC3)c2)ncc1Br)C1CCC1 | Inhibitor of nuclear factor kappa-B kinase subunit epsilon (IKBKE, Homo sapiens, UniProt Q14164) | radiometric | 1 µM | -2
Cc1ccc(C(=O)Nc2ccc(CN3CCN(C)CC3)c(C(F)(F)F)c2)cc1C#Cc1cnc2cccnn12 | Mitogen-activated protein kinase kinase kinase 15 (MAP3K15, Homo sapiens, UniProt Q6ZN16) | – | 23.5 nM | 67
COc1cccc(CCNc2nc3cc(C(=O)O)ccc3c3cncnc23)c1 | Dual specificity tyrosine-phosphorylation-regulated kinase 3 (DYRK3, Homo sapiens, UniProt O43781) | radiometric | 1 µM | 28
Cc1nn(CC(F)(F)F)cc1Nc1ncc(C2CC2)c(NCCCNC(=O)C2CCC2)n1 | NUAK1 | radiometric | 1 µM | 82
O=C(O)c1ccc2c(c1)nc(NCCc1cccc(Cl)c1)c1ccncc12 | DYRK1B | radiometric | 1 µM | 112
CCCOc1ccc(OC)c(F)c1C(=O)c1ccc(C(=O)N[C@@H]2CNC[C@H]2NC(=O)c2ccc3[nH]ncc3c2)cc1 | Rock2 | – | 10 µM | -1
